Data from ChEMBL document CHEMBL4014334, “BET Bromodomain Inhibitors with One-Step Synthesis Discovered from Virtual Screen” (J Med Chem, 2017).
pKd: −log10 of the molar value.

Columns and labels:
[1] = biological target: T1, Bromodomain testis-specific protein (Homo sapiens, UniProt Q58F21); assay: Binding affinity to 5FW-labeled BRDT bromodomain 1 W50 residue (unknown origin) expressed in Escherichia coli BL21(DE3) by PrOF NMR spectroscopic analysis
How it was run: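 5FW-BrdT(1) at 40–50 μM in 50 mM Tris, 100 mM NaCl, 3 mM DTT, pH 7.4, 5% D2O. The pocket Trp resonance is followed for broadening and for a new upfield peak as ligand is titrated.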

[2] = biological target: T1, Bromodomain testis-specific protein; assay: Binding affinity to 5FW-labeled BRDT bromodomain 1 residue (unknown origin) expressed in Escherichia coli BL21(DE3) by PrOF NMR spectroscopic analysis
[3] = biological target: Bromodomain-containing protein 4 (Homo sapiens, UniProt O60885); assay: Binding affinity to 5FW-labeled BRD4 bromodomain 1 (unknown origin) expressed in Escherichia coli BL21(DE3) by PrOF NMR spectroscopic analysis
How it was run: (§1)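 BrdT samples also contain 3 mM DTT. Spectra recorded with compound present and absent at 500 MHz, 90° flip angle, 0.7 s relaxation delay, 0.1 s acquisition, 500 transients. The read-out is broadening or shift of the binding-pocket Trp resonance.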

[4] = biological target: Nucleosome-remodeling factor subunit BPTF (Homo sapiens, UniProt Q12830); assay: Binding affinity to 5FW-labeled BPTF (unknown origin) by PrOF NMR spectroscopic analysis; how it was run: as §1

## CCn1c(N)cc(=O)[nH]c1=O
[1]
  pKd: 2.82
[2]
  pKd: 2.82
[3]
  pKd: 3.18
[4]
  pKd: 2.17
